Here are results for 15 compounds from PubChem BioAssay.

Assay [1] in a line: reducers of endogenous Her2 protein level, primary screen, SKBR3 breast tumor cells, AlphaScreen, ATP viability (AID 461;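 active means Her2 level under about 52% in both replicate screens, with viability over 70% of control, limit read from the data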;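 on Her2 level: lower value means less Her2 protein in the cells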;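 on viability: percent of carrier control wells set as 100% viability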). The settings on record: 18-24 h, measured here: SKBR3 viability, ATP luminescence, at 10 µM. A general note: Alpha assays give light when donor and acceptor beads are brought close together.
The target of assay [2] is Receptor tyrosine-protein kinase erbB-2 (Homo sapiens) (UniProt P04626). Described as above. The settings on record: 18-24 h, at 10 µM, stronger effect = lower value.
A short description of assay [3]: SK-BR-3 cell growth inhibitors, pilot screen, 24 h, human (AID 572;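 active means viability at or below 10% of carrier control in both of two separate runs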;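 further: compound exposure lasted between 18 and 24 h rather than exactly 24 h; 100% = carrier-treated control wells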). Particulars: SK-BR-3 viability, CellTiter-Glo luminescence, at 10 µM, stronger effect = lower value.
Assay [4] can be described thus: HUVEC growth inhibition – cell-based, human, primary screen (AID 575;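 active means viability at or below 30% in both replicate assays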;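 further: 100% = median of untreated cell wells with 0.1% DMSO on each plate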). The settings on record: HUVEC proliferation, CellTiter-Glo luminescence, 72 h; at 10 µM; stronger effect = lower value. Put shortly: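 Timing: 72 h treatment at 37 °C; material: HUVEC primary cells; technique: CellTiter-Glo luminescence measuring cellular ATP; controls: vehicle and MePR control wells; measure: percent of median DMSO-control luminescence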

Assay [5] in a line: growth inhibitors of H69AR lung tumor, primary screen, human, duplicate replicates (AID 580;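 active means viability at or under a set limit in both replicates, limit being median viability minus 3 SD, cut at about 48% in these data, passing the limit was not always enough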;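 further: 100% = mean luminescence of untreated wells and 0% = no signal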). Particulars: H69AR lung tumor cells viability, ATP luminescence, 72 h; at 10 µM; stronger effect = lower value.
A short description of assay [6]: reversal of MRP1-mediated doxorubicin resistance, pilot screen, H69AR cells, doxorubicin co-treatment (AID 601;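 active means viability loss from added drug above about 55%, and viability with drug at most 40%, in both replicates, limit read from the data, passing the limit was not always enough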). Particulars: CellTiter-Glo, 72 h, at 10 µM; for differential viability (reversal): stronger effect = higher value.
Assay [7] is described as follows: 384-well plate pilot, post-Golgi transport modulator project, inhibition of yeast transport mutant growth (AID 636; in the data active means inhibition above about 31%). Particulars: absorbance 615 nm, about 18 h, stronger effect = higher value.
Assay [8] can be described thus: growth suppression of yeast trafficking mutant, preliminary HTS, modulators of trafficking downstream of Golgi apparatus project, 1536-format plate, OD 615 nm (AID 637). The settings on record: yeast transport mutant growth, absorbance 615 nm, 18 h; stronger effect = higher value.
The mark [9] stands for this setting: H69AR cells + 2 uM doxorubicin, measured here: viability with 2 uM doxorubicin, stronger effect = lower value.
[10] abbreviates: H69AR cells, compound alone cytotoxicity.

Calls of active or inactive are those of the source. Unless noted, no stated cut-off is given here; in the data, active means inhibition above about 30%; inactive means the rest.

Receptor tyrosine-protein kinase erbB-2 (Homo sapiens), sequence (P04626 whole entry, looked up): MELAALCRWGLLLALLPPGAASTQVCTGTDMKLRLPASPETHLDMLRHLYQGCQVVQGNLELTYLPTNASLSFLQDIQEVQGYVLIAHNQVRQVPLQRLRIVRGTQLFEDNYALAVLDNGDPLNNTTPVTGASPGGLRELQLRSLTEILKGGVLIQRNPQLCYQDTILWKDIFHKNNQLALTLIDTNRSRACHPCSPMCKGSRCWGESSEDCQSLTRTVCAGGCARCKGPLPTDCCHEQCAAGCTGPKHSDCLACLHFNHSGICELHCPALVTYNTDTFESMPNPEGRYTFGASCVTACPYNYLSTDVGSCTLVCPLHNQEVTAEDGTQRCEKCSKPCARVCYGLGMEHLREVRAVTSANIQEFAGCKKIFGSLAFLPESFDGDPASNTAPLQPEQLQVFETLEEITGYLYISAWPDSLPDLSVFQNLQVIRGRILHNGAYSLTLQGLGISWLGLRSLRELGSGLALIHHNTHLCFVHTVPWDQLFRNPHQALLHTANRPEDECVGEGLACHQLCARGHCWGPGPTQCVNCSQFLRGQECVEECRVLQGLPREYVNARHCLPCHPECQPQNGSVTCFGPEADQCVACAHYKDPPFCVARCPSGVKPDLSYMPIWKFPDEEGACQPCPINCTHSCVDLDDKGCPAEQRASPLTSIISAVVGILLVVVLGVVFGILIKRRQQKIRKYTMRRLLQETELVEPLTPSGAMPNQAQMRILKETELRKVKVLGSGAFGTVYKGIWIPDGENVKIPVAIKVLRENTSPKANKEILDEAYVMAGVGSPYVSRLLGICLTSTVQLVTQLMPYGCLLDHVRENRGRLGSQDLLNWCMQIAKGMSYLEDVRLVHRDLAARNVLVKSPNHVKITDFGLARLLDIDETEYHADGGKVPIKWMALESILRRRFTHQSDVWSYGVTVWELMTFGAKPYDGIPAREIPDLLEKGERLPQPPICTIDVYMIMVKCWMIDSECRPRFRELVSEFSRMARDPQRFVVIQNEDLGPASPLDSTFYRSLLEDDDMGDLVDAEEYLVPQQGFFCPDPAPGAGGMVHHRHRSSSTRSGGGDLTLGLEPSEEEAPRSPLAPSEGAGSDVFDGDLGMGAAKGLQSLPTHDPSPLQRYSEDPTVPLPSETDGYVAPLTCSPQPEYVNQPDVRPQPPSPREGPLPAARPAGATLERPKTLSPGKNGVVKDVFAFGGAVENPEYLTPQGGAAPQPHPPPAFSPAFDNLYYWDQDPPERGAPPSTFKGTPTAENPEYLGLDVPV

`COc1ccc(N2CCN(CCCNC(=O)C3(S(=O)(=O)c4ccc(Cl)cc4)CC3)CC2)cc1`: the viability (commonly a read-out of living cells in per cent, often relative to untreated cells) in assay [1] is 87.5%; in assay [3], 87.5% (inactive); in assay [4] it was 87.2% (inactive); in assay [5], 83.1% (inactive); in assay [6] (setting [9]), 96.1%; in assay [6] (setting [10]), 83.1%. Besides, the Her2 level in assay [2] was 96.5% (inactive). Besides, the differential viability (reversal) in assay [6] (H69AR cells + 2 uM doxorubicin) was -13.1% (inactive). In addition, the inhibition – broadly, the drop in the measured response relative to a control, in per cent – in assay [7] was -0.65% (inactive); in assay [8], -2.54% (inactive).
Take `ON1C2CCCCC2N(O)C1c1c(F)c(F)c(F)c(F)c1F` (stereo not given): the viability is 89.5% in assay [1]; 89.5% (inactive) in assay [3]; 85.9% (inactive) in assay [4]; 92.8% (inactive) in assay [5]; 82.5% in assay [6] (setting [9]); 92.8% in assay [6] (setting [10]). In addition, the Her2 level in assay [2] was 79% (inactive). For the same compound, the differential viability (reversal) in assay [6] (H69AR cells + 2 uM doxorubicin) is 10.3% (inactive). Further, the inhibition in assay [7] was -5.2% (inactive); in assay [8], -0.97% (inactive).
Consider `COc1ccccc1OCc1ccc(C(=O)OCC2CCCO2)o1` (stereo not given), for which the viability in assay [1] is 97.5%; in assay [3] it was 97.5% (inactive); in assay [4] it was 106% (inactive); in assay [5] it was 100% (inactive); in assay [6] (setting [9]), 99.8%; in assay [6] (setting [10]), 100%. Also, the Her2 level in assay [2] was 112% (inactive). The differential viability (reversal) in assay [6] (H69AR cells + 2 uM doxorubicin) was 0.33% (inactive). The figures for the inhibition in assay [7] and in assay [8] were -5.39% (inactive) and -3.27% (inactive), respectively.
As to `O=C(O)C1CC(=O)N(c2ccc(Br)cc2)C1` (stereo not given), the viability is 81.5% in assay [1]; 81.5% (inactive) in assay [3]; 94.6% (inactive) in assay [4]; 93.8% (inactive) in assay [5]; 89.8% in assay [6] (setting [9]); 93.8% in assay [6] (setting [10]). Besides, the Her2 level in assay [2] is 122% (inactive). In addition, the differential viability (reversal) in assay [6] (H69AR cells + 2 uM doxorubicin) was 4.02% (inactive). For the same compound, the inhibition in assay [7] is -6.05% (inactive); in assay [8], -4.1% (inactive).
For `O=C1N(c2ccccc2)C2CS(=O)(=O)CC2N1c1ccc(Br)cc1` (stereo not given), the viability in assay [1] was 102%; in assay [3], 102% (inactive); in assay [4], 97.7% (inactive); in assay [5] it was 101% (inactive); in assay [6] (setting [9]), 83.2%; in assay [6] (setting [10]), 101%. In assay [2], the Her2 level is 88.5% (inactive). Also, the differential viability (reversal) in assay [6] (H69AR cells + 2 uM doxorubicin) was 17.5% (inactive). Besides, the inhibition in assay [7] is -6.4% (inactive); in assay [8], -0.95% (inactive).
Take `O=C(NCCCCNC(=O)c1c(F)c(F)c(F)c(F)c1F)c1c(F)c(F)c(F)c(F)c1F`: the viability in assay [1] was 98.5%; in assay [3], 98.5% (inactive); in assay [4], 97.2% (inactive); in assay [5], 89.4% (inactive); in assay [6] (setting [9]), 78.9%; in assay [6] (setting [10]), 89.4%. In addition, in assay [2], the Her2 level is 76.5% (inactive). Further, the differential viability (reversal) in assay [6] (H69AR cells + 2 uM doxorubicin) was 10.4% (inactive). Also, the inhibition in assay [7] was -6.27% (inactive); in assay [8], -3.17% (inactive).
As for `Cc1cc(-c2ccccc2)c2c3c(cn2n1)c(=O)n(C)c(=O)n3C`, the viability in assay [1] was 108%; in assay [3], 108% (inactive); in assay [4] it was 84.3% (inactive); in assay [5], 75.6% (inactive); in assay [6] (setting [9]) it was 76.1%; in assay [6] (setting [10]), 75.6%. Further, the Her2 level in assay [2] was 83% (inactive). Also, in assay [6] (H69AR cells + 2 uM doxorubicin), the differential viability (reversal) is -0.565% (inactive). Moreover, the inhibition was -2.37% (inactive) in assay [7] and 0.33% (inactive) in assay [8].
As for `C=CCSc1nnc(-c2ccccc2NC(C)=O)c(=O)[nH]1`, the viability was 106% in assay [1]; 106% (inactive) in assay [3]; 105% (inactive) in assay [4]; 93% (inactive) in assay [5]; 83.4% in assay [6] (setting [9]); 93% in assay [6] (setting [10]). The Her2 level in assay [2] is 105% (inactive). In addition, the differential viability (reversal) in assay [6] (H69AR cells + 2 uM doxorubicin) is 9.55% (inactive). For the same compound, the results for the inhibition in assay [7] and in assay [8] were -3.03% (inactive) and -0.36% (inactive), respectively.
Consider `Cc1nnc(SCc2cn3ccsc3n2)n(N)c1=O`, for which the viability in assay [1] is 95.5%; in assay [3], 95.5% (inactive); in assay [4], 95% (inactive); in assay [5], 86.5% (inactive); in assay [6] (setting [9]), 90.7%; in assay [6] (setting [10]), 86.5%. The Her2 level in assay [2] was 81.5% (inactive). The differential viability (reversal) in assay [6] (H69AR cells + 2 uM doxorubicin) is -4.16% (inactive). The inhibition in assay [7] is 0.26% (inactive); in assay [8], 21.3% (inactive).
On to `COCCNC(=O)CN(C)S(=O)(=O)c1ccc2c(c1)OCCO2`, for which the viability in assay [1] is 107%; in assay [3] it was 107% (inactive); in assay [4], 104% (inactive); in assay [5] it was 100% (inactive); in assay [6] (setting [9]), 88.2%; in assay [6] (setting [10]), 100%. Further, the Her2 level in assay [2] is 102% (inactive). Also, the differential viability (reversal) in assay [6] (H69AR cells + 2 uM doxorubicin) was 12% (inactive). The inhibition in assay [7] is -4.8% (inactive); in assay [8], -2.26% (inactive).
Take `COc1ccc(C(=O)N2CCN(C3CCC(c4ccccc4)CC3)CC2)cc1OC` (stereo not given): the viability is 108% in assay [1]; 108% (inactive) in assay [3]; 95.2% (inactive) in assay [4]; 83% (inactive) in assay [5]; 85.6% in assay [6] (setting [9]); 83% in assay [6] (setting [10]). For the same compound, the Her2 level in assay [2] was 93% (inactive). The differential viability (reversal) in assay [6] (H69AR cells + 2 uM doxorubicin) is -2.52% (inactive). The values for the inhibition in assay [7] and in assay [8] were -4.16% (inactive) and -3.67% (inactive), respectively.
For `CC12CN3CC(C)(CN(C1)C3c1cc(Br)ccc1O)C2=O` (stereo not given), the viability is 95.5% in assay [1]; 95.5% (inactive) in assay [3]; 87% (inactive) in assay [4]; 100% (inactive) in assay [5]; 98.9% in assay [6] (setting [9]); 100% in assay [6] (setting [10]). Further, in assay [2], the Her2 level is 124% (inactive). In addition, the differential viability (reversal) in assay [6] (H69AR cells + 2 uM doxorubicin) is 1.15% (inactive). For the same compound, the inhibition in assay [7] is -0.65% (inactive); in assay [8], -3.83% (inactive).
Consider `O=[n+]1c2c(n([O-])c3c1CCCC3)CCCC2`, for which the viability in assay [1] was 108%; in assay [3], 108% (inactive); in assay [4], 93.9% (inactive); in assay [5], 88.6% (inactive); in assay [6] (setting [9]), 96.9%; in assay [6] (setting [10]), 88.6%. The Her2 level in assay [2] is 91% (inactive). Also, the differential viability (reversal) in assay [6] (H69AR cells + 2 uM doxorubicin) is -8.33% (inactive). Further, the figures for the inhibition in assay [7] and in assay [8] were -0.65% (inactive) and 7.38% (inactive), respectively.
For the compound `Cc1ccccc1NC(=O)C1Cc2ccccc2C(=O)O1` (stereo not given), the viability in assay [1] was 134%; in assay [3], 134% (inactive); in assay [4], 116% (inactive); in assay [5] it was 98.7% (inactive); in assay [6] (setting [9]) it was 91.2%; in assay [6] (setting [10]), 98.7%. Besides, the Her2 level in assay [2] was 112% (inactive). Moreover, the differential viability (reversal) in assay [6] (H69AR cells + 2 uM doxorubicin) was 7.54% (inactive). The figures for the inhibition in assay [7] and in assay [8] were -4.93% (inactive) and 3.23% (inactive), respectively.
As for `CCc1ccc(NC(=O)C2CC(=O)N(C(C)C)C2)cc1` (stereo not given), the viability is 111% in assay [1]; 111% (inactive) in assay [3]; 100% (inactive) in assay [4]; 90.8% (inactive) in assay [5]; 94.6% in assay [6] (setting [9]); 90.8% in assay [6] (setting [10]). Besides, the Her2 level in assay [2] is 104% (inactive). In addition, the differential viability (reversal) in assay [6] (H69AR cells + 2 uM doxorubicin) is -3.8% (inactive). The inhibition in assay [7] was -4.13% (inactive); in assay [8], -2.46% (inactive).
